Assay results taken from ChEMBL document CHEMBL1121856, “Sulfur analogues of psychotomimetic agents. Monothio analogues of mescaline and isomescaline” (J Med Chem, 1981).

Assays:
Homo sapiens = organism: Homo sapiens; experiment: Compound was tested for the psychotropic effect in human (activity is expressed in mescaline unit); format: functional
How it was run: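 Healthy adult volunteers (32–65 y, experienced with psychotropic drugs) received the hydrochloride orally. Dosing began at 2 mg and rose in small increments (1.6:1) at trials spaced about 1 week apart until an effective level was found. Mescaline units are the effective dose of mescaline divided by that of the compound, both determined in man. A "less than" value means no activity at doses that would give that MU.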

[1] = molecular target: T1, monoamine oxidase (bovine plasma amine oxidase) (Bos taurus, UniProt P21398+P56560); experiment: In vitro bovine plasma monoamine oxidase deamination with semicarbazide; format: cell-free; settings: cattle, with semicarbazide (concentration not stated), read-out: MAO deamination
T1 sequence (P56560 whole entry): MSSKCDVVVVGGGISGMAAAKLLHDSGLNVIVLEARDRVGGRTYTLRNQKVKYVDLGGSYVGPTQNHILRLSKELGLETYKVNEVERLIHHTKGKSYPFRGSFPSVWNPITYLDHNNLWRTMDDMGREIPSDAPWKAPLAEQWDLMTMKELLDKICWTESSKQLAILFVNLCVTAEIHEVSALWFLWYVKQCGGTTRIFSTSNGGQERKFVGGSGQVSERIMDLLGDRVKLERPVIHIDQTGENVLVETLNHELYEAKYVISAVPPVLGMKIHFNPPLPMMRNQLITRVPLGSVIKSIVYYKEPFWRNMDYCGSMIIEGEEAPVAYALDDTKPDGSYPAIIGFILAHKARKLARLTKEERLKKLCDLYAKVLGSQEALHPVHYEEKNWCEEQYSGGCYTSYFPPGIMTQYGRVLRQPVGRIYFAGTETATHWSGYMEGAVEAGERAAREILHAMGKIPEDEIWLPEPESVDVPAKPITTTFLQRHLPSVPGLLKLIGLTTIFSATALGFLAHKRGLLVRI
T1 sequence (P21398 whole entry): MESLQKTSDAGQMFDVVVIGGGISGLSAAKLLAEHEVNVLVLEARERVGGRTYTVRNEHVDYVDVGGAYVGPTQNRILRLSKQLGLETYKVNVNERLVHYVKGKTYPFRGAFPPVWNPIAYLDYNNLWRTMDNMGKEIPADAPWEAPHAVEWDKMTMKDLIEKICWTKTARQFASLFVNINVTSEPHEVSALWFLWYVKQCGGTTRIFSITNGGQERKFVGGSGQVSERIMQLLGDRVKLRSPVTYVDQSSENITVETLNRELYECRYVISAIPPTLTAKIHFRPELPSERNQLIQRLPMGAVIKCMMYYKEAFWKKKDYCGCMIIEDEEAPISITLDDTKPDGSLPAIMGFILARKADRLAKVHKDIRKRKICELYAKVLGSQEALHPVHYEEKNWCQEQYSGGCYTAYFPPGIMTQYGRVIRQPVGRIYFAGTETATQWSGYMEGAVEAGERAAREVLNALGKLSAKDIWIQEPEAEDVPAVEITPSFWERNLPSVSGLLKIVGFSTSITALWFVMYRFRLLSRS
How it was run: (§1)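 Amines at 50 μM in 0.1 M phosphate buffer, pH 7.4, with 0.01 unit bovine plasma MAO and 50 μM semicarbazide, in duplicate, 1 h at 37 °C. Stopped with 0.5 N NaOH, internal standard added, extracted into CH2Cl2. Remaining amine measured by GC as heptafluorobutyryl derivatives, quantitated by peak-height ratio against enzyme-free standards.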

[2] = molecular target: T1, monoamine oxidase (bovine plasma amine oxidase); experiment: In vitro bovine plasma monoamine oxidase deamination without semicarbazide; format: cell-free; settings: cattle, read-out: MAO deamination
How it was run: as §1, with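 “MAO, no” for “MAO and 50 μM”, “GC (OV-101, 185 °C)” for “GC”, “standards prepared without enzyme.” for “enzyme-free standards.”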

COc1cc(CCN)cc(OC)c1OC [MESCALINE]
Human potency (Homo sapiens): 1 MU
metabolised [1]: 1%
metabolised [2]: 21%

COc1cc(CCN)cc(OC)c1SC
Human potency (Homo sapiens): 12 MU
metabolised [2]: 56%

COc1ccc(CCN)c(SC)c1OC
Human potency (Homo sapiens): <2 MU
metabolised [1]: 10%
metabolised [2]: 78%

COc1ccc(CCN)c(OC)c1SC
Human potency (Homo sapiens): <2 MU
metabolised [2]: 31%

COc1ccc(CCN)cc1OC
Human potency (Homo sapiens): <1 MU
metabolised [1]: 16%
metabolised [2]: 64%

COc1ccc(CCN)c(OC)c1OC
Human potency (Homo sapiens): <1 MU
metabolised [1]: 4%
metabolised [2]: 55%

COc1c(CCN)ccc(SC)c1OC
Human potency (Homo sapiens): <2 MU
metabolised [2]: 40%

COc1cc(CCN)cc(SC)c1OC
Human potency (Homo sapiens): 6 MU
metabolised [2]: 60%
